Compounds with a hit are over-represented: about 2.2% of the library has one in this group of screens.
NR2E3 ag-1: activates human NR2E3 receptor | Q9Y5X4 | CHO-S Gal4-NCOR/VP16-NR2E3 two-hybrid, luciferase | inhibition of corepressor binding, % at 3.98 µM | 0.35% of 360,000 active;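 active = inhibition above the mean of all tested compounds plus 3 SD, cut at about 70% in these data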;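 note: higher means lower luciferase signal from less NR2E3 corepressor binding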
NR2E3 ag-2: NR2E3 (human) agonism; GST-NR2E3/biotin-RetCOR TR-FRET, 1536-well; inhibition of corepressor binding, % at 4.78 µM; 0.12% of 320,000 active;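 active = percent inhibition above the cutoff of mean plus 3 SD of all tested compounds, set per screening campaign, cut at about 20% in these data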
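System: GST-tagged NR2E3 plus biotinylated RetCOR corepressor; Amount: 1.35 nM GST-tagged NR2E3 final; Dosing: single nominal compound dose of 4.8 µM; Schedule: 5 h incubation at 4 °C; Technique: TR-FRET with europium anti-GST and streptavidin-D2, 340 nm excitation; Controls: biotin wells as high control, 0.6% DMSO wells as low control.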
NR2F2 inh: NR2F2 (human) inhibition, primary screen | inhibition, % at 8.6 µM | HEK293T NGFI-A luciferase reporter, luminescence | P24468 | 0.7% of 370,000 active;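 active = inhibition above a per-plate cutoff, mean inhibition of test wells between control levels plus 3 SD, cut at about 38% in these data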;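 note: cells cotransfected with COUP-TFII expression vector driving the NGFI-A reporter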
Target sequence (P24468 whole entry, looked up): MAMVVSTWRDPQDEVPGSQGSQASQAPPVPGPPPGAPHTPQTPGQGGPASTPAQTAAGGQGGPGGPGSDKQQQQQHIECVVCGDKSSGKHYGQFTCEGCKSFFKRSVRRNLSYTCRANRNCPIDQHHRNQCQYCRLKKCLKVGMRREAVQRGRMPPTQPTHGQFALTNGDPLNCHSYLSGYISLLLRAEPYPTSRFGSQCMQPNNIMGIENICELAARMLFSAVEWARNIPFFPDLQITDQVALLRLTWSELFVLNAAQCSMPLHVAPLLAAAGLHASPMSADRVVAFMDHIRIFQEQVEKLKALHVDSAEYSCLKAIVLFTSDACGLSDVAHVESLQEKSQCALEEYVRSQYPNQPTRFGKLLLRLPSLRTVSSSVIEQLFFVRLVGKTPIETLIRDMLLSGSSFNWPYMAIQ
GalR3 antagonist: antagonists of human GalR3; O60755; HEK293 GalR3-CNG cAMP membrane potential fluorescence; galR3 body fused to GalR1 C-terminus; inhibition, % at 3 µM; 0.44% of 360,000 active; AID 651719;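 active = inhibition above the screen-wide average plus 3 SD, cut at about 13% in these data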;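 note: forskolin and galanin both at EC90 stimulate the cells; cAMP rise reported by CNG channel membrane potential dye signal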
Target sequence (O60755 1-299 limits assumed): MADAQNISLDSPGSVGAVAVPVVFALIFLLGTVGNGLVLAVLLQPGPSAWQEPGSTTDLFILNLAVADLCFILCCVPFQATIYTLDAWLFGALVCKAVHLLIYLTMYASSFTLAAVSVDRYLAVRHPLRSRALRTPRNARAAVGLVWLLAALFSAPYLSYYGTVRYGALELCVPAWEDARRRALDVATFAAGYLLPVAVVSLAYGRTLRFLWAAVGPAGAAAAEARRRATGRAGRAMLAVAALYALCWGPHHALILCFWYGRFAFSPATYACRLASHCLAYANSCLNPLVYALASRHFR
SMARCA2 activ: activators of SMARCA2 function. 1% of 370,000 active. activation, % at 9.1 µM. MG213 cells, MMTV-luciferase reporter, dexamethasone, overnight; in the data active = activation above about 7.8%
NR2E3 ag conf: confirmation of human NR2E3 agonists | shares compounds with NR2E3 ag-1 | CHO-S mammalian two-hybrid NR2E3-NCOR, luciferase luminescence | inhibition, % at 3.98 µM | 51% of 2,300 active;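 active = average inhibition above a cutoff equal to the mean inhibition of all tested compounds plus one SD, cut at about 70% in these data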
VP16 counter: GAL4-VP16 reporter inhibition in NR2E3 agonist counterscreen | shares compounds with NR2E3 ag-1 | CHO-S GAL4-VP16 luciferase reporter, luminescence | inhibition, % at 3.98 µM | 29% of 2,300 active | AID 624379;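 active = mean inhibition above a cutoff equal to the average over all tested compounds plus one standard deviation, cut at about 70% in these data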;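 note: luciferase from a UAS reporter driven by GAL4-VP16 transactivation; higher means less reporter light so more repression of VP16 activity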
GalR3 conf: GalR3 (human) antagonism, confirmation; shares compounds with GalR3 antagonist; HEK293 GalR3 CNG cAMP biosensor, membrane potential fluorescence; galR3 fused to GalR1 carboxy tail; challenged with forskolin and galanin at EC90; inhibition, % at 3 µM; 59% of 1,600 active; AID 652245;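 active = inhibition above the primary screen's cutoff, the mean inhibition of all screened compounds plus 3 SD, cut at about 13% in these data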
HEK-CNG parental: acts as nonspecific agonist in parental HEK-CNG cells; shares compounds with GalR3 antagonist; 10% of 1,600 active; AID 652268; activation, % at 3 µM; HEK293-CNG parental cells, cAMP membrane potential fluorescence; normalised: DMSO wells 0%, forskolin wells 100%; in the data active = activation above about 1.3%
Gal4-VP16 ctr: inhibits VP16 reporter, flagging COUP-TFII antagonist hits; shares compounds with NR2F2 inh; HEK293 Gal4-VP16 luciferase reporter, luminescence; inhibition, % at 8.5 µM; 25% of 2,500 active; in the data active = inhibition above about 13%
COUP-TFII conf: COUP-TFII (NR2F2) inhibition, confirmation assay. shares compounds with NR2F2 inh. HEK293 NGFI-A luciferase reporter, luminescence. inhibition, % at 8.5 µM. 45% of 2,500 active. AID 687008;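 active = mean inhibition over three repeats above a set limit taken from the earlier primary screen, cut at about 38% in these data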
Numbers stand for hits; i = inactive; nt = no result given.

SMILES	NR2E3 ag-1	NR2E3 ag-2	NR2F2 inh	GalR3 antagonist	SMARCA2 activ	NR2E3 ag conf	VP16 counter	Gal4-VP16 ctr	COUP-TFII conf	others
CNc1cccnc1C=NNC(N)=S	i	nt	i	i	i	nt	nt	nt	nt
Cc1csc(SCC(=O)c2cc(C)n(Cc3cccs3)c2C)n1	i	i	67	i	i	i	i	37	80
Cc1ccc(C(=O)OCC(=O)c2cc(C)n(CC3CCCO3)c2C)cc1 (centres undefined)	i	i	i	i	i	nt	nt	nt	nt
COc1cc(NC(=O)COc2cc(O)c3c(c2)OC(C)(C)CC3=O)cc(OC)c1OC	82.3	i	81.3	44.8	i	i	84.1	i	80.6	GalR3 conf=101.5;HEK-CNG parental=i
Nc1[nH]n2c(=O)c3c(nc2c1N=Nc1ccc(Cl)cc1)CCCC3	i	i	i	i	i	nt	nt	nt	nt
CC(=O)c1c(C)oc2ccc(N(C(C)=O)S(=O)(=O)c3cccc4cccnc34)cc12	86.2	i	37.9	i	i	94.5	74.1	i	i
Cc1sc2ncnc(NC3CCN(Cc4ccccc4)CC3)c2c1C	75.3	i	56.4	83.0	i	94.5	80.1	i	52.4	GalR3 conf=102.4;HEK-CNG parental=1.2
CC(=O)c1cccc(N=c2scc(-c3ccc(S(=O)(=O)N4CCOCC4)cc3)n2CCO)c1	i	i	59.9	114.2	i	81.5	77.1	i	64.5
Cc1cc(C(=O)COC(=O)c2ccccc2Br)c(C)n1CC1CCCO1 (centres undefined)	88.8	i	90.3	i	i	80.5	70.8	84.5	101.3
Cc1cc(C(=O)CSc2nnc3ccccn23)c(C)n1-c1ccccc1	i	i	40	i	i	98	i	i	57
CCCCCCCCCS(=O)(=O)N/N=C/c1cccc([N+](=O)[O-])c1	i	i	i	i	i	i	i	nt	nt
COc1cccc(-c2nnc3n2N=C(C(C)(C)C)CS3)c1	i	i	45	i	i	i	i	27	41
CC(C)=CC(=O)Nc1nnc(C)s1	i	i	i	i	i	nt	nt	nt	nt
CNc1snc(C)c1C(=O)OCC(=O)Nc1ccc(C)cc1F	i	nt	i	i	i	i	i	nt	nt
O=C(c1ccccc1)c1nn(-c2ccc(Cl)cc2)c(=O)cc1C(F)(F)F	107.7	i	40.5	i	i	93.2	i	50.2	62.4
O=C(Nc1ccc(Cl)cc1Cl)O[C@@H]1CC[C@@]23CCCN2C(=O)CCC[C@H]3C1	nt	nt	i	nt	nt	nt	nt	nt	nt
Cc1cc(NC2CCCC2)n2ncc(-c3ccccc3)c2n1	i	i	47.5	i	i	i	i	i	51.8
NC(=NCc1ccccc1)NC(=O)OCc1ccccc1	nt	nt	i	nt	i	nt	nt	nt	nt
O=C1CC(c2ccco2)Sc2nc3ccccc3n21 (centres undefined)	i	i	i	i	i	nt	nt	nt	nt
COc1ccccc1N1CCN(C(=O)c2cc3c(C)nc4ccccc4c3o2)CC1	i	i	41.8	i	i	i	i	i	i
COCCn1c(C)cc(C(=O)COC(=O)c2ccccc2Br)c1C	79.0	i	87.4	i	i	i	i	72.3	95.2
COc1ccc(C(=O)N[C@@H]2CC[C@@]34CCCN3C(=O)CCC[C@H]4[C@H]2C)cc1	nt	nt	i	nt	nt	nt	nt	nt	nt
COc1cc(N(C)C)ccc1C=c1c2ccccc2n2c1cc(-c1ccccc1)[n+]2C	87	nt	67	i	i	91	i	i	73
NS(=O)(=O)c1ccc(NC(=O)CSc2nc3ccccc3c(=O)n2-c2ccc(Br)cc2)cc1	nt	nt	i	nt	i	nt	nt	nt	nt
c1ccc(-c2cc(CSc3nc4ccccc4[nH]3)on2)cc1	i	i	40.0	i	i	83.3	i	i	i
SMILES	NR2E3 ag-1	NR2E3 ag-2	NR2F2 inh	GalR3 antagonist	SMARCA2 activ	NR2E3 ag conf	VP16 counter	Gal4-VP16 ctr	COUP-TFII conf	others
CC(C)(C)CSc1nnc(-c2cccnc2)n1Cc1ccccc1	nt	nt	i	nt	i	nt	nt	nt	nt
Cc1cc(C)nc(/N=C(\N)Nc2ccc(OCCC(C)C)cc2)n1	i	i	58	45	i	i	i	18	38	GalR3 conf=30;HEK-CNG parental=6.2
COCC(=O)N1C[C@H]2CON(C)[C@H]2C[C@H]1c1cccc(-c2cc(Cl)cc(Cl)c2)c1	nt	nt	i	i	i	nt	nt	nt	nt
COc1ccc(CCNc2nc(C)nc3c2oc2ccccc23)cc1OC	73.1	i	40.4	i	i	90.2	73.1	i	i
COc1cccc(OC)c1OCCCCCc1c(C)n[nH]c1C	i	i	i	i	i	i	i	nt	nt
C=CCn1c(-c2ccc(S(=O)(=O)N3CCOCC3)cc2)csc1=Nc1ccccc1	i	i	i	i	i	nt	nt	nt	nt
O=c1c2ccccc2oc2cc(C#CC3(O)CCCCC3)ccc12	i	i	69	i	i	i	i	i	67
C/C(=N\Nc1nc2ccccc2s1)c1ccc(Br)s1	i	i	i	i	i	nt	nt	nt	nt
Cc1c(/C(O)=C2/C(=O)C(=O)N(Cc3cccnc3)C2c2ccccn2)cnn1-c1ccccc1 (centres undefined)	83	i	95	i	i	i	i	i	i
CC(=O)Nc1ccc(S(=O)(=O)N2CCN=C2SCc2ccc([N+](=O)[O-])cc2)cc1	i	i	48.0	i	i	78.7	i	i	i
Oc1ccc(O)c(C=NNC(=S)NC2CC3CC2C2C=CCC32)c1 (centres undefined)	i	nt	i	i	i	i	i	nt	nt
COC1C=CC=C(C)C(=O)NC2=CC(=O)C(N)=C(CC(C)CC(OC)C(O)C(C)C=C(C)C1OC(N)=O)C2=O (centres undefined)	90.7	nt	55.2	i	i	97.3	i	61.4	75.4
CSc1ccc(C(=O)C2CCCN(C(=O)CCc3c(C)nn(C)c3C)C2)cc1 (centres undefined)	i	i	58.4	86.3	i	i	i	i	i	GalR3 conf=94.8;HEK-CNG parental=i
CC(C)C(=O)N1CC[C@H]2[C@H](CCCN2Cc2ccc(F)cc2)C1	nt	nt	i	nt	i	nt	nt	nt	nt
Cc1cc(-c2n[nH]c(=S)n2N=Cc2cccc(Oc3ccccc3)c2)n[nH]1	nt	nt	i	nt	i	nt	nt	nt	nt
